# From PubChem
# Rows were chosen to be rich in hits. Some 1.8% of all compounds tested hit in one or more screens of this group.
# CHRM4 antagonist: CHRM4 antagonism in calcium assay | inhibition, % at 3 µM | CHO-hM4 cells, ACh EC80, Fluo-8 calcium fluorescence | hit rate 0.73% among 360,000;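 active = inhibition above its plate's cutoff, the mean inhibition of sample wells plus 3 SD, cut at about 27% in these data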;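 note: 0% = acetylcholine EC80 with DMSO and 100% = DMSO without agonist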
# CHRM4 PAM: positive allosteric modulators of human muscarinic M4 receptor; P08173; CHO-K1 hM4/Gqi5, Fluo-8 calcium fluorescence, ACh EC20; 0% = ACh EC20, 100% = maximal ACh; activation, % at 3 µM; hit rate 0.4% among 360,000; AID 624126;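 active = activation above its plate's cutoff, the mean activation of sample wells plus 3 SD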
# CHRM5 agonist: CHRM5 agonism in calcium assay; P08912; CHO-K1 hM5 cells, Fluo-8 calcium fluorescence; 0% DMSO wells, 100% maximal acetylcholine response; activation, % at 3 µM; hit rate 0.19% among 360,000; AID 624037;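 active = activation above the run's mean over test compounds plus 3 SD, cut at about 23% in these data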;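 note: signal is peak over basal fluorescence ratio across the kinetic read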
# Target sequence (P08912 whole entry, looked up): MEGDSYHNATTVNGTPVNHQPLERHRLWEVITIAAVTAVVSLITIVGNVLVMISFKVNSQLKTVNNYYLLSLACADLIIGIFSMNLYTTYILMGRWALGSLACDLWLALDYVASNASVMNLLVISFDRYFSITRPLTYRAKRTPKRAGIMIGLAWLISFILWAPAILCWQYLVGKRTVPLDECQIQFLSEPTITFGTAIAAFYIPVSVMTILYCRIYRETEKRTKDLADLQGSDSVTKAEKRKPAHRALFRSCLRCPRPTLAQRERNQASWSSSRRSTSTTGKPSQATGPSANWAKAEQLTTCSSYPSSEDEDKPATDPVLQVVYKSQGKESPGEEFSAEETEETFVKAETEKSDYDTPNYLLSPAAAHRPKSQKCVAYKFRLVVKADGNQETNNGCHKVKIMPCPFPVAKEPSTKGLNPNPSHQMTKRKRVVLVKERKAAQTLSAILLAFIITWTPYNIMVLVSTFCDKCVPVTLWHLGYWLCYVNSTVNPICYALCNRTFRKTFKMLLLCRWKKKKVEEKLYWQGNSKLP
# CHRM4 agonist: agonists of human muscarinic M4 receptor (CHRM4); P08173; CHO-K1 hM4/Gqi5, Fluo-8 calcium fluorescence; vehicle 0%, full acetylcholine response 100%; activation, % at 3 µM; hit rate 0.14% among 360,000;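 active = activation above the run mean over all test wells plus 3 SD, cut at about 32% in these data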;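 note: peak over basal fluorescence ratio per well then scaled between controls; 0% = DMSO wells and 100% = acetylcholine at EC100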
# M5 antag: CHRM5 antagonism in calcium assay; P08912; CHO-hM5 cells, Fluo-8 calcium fluorescence, ACh EC80; inhibition, % at 3 µM; hit rate 0.59% among 360,000; AID 624040;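 active = inhibition above a per-plate cutoff, the mean of that plate's test compounds plus 3 SD, cut at about 27% in these data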;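 note: 0% = acetylcholine EC80 with DMSO and 100% = DMSO without agonist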
# M5 PAM: positive allosteric modulators of human muscarinic M5 receptor | activation, % at 3 µM | hit rate 0.3% among 360,000 | CHO-K1 hM5, Fluo-8 calcium, ACh EC20 PAM; 0% = ACh EC20, 100% = ACh EC100;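 active = activation above the run cutoff, the mean activation of all test compounds plus 3 SD, cut at about 18% in these data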
#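 Assay system: CHO-K1 hM5 cells / Incubation: Fluo-8 loading 80 min at 37 °C plus 30 min room temperature / Technique: Fluo-8 calcium dye fluorescence, kinetic read / Repeats: single replicate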
# Numbers without * were called inactive.
SMILES,CHRM4 antagonist,CHRM4 PAM,CHRM5 agonist,CHRM4 agonist,M5 antag,M5 PAM
O=C(Nc1ccc(F)cc1)C(c1ccncc1)N1CCN(C(=O)c2ccco2)CC1 (configuration not stated),-4,15,1,0,-13,20*
CCOC1=C2[C@@H](CN(S(=O)(=O)c3ccccc3C)[C@H]2c2ccc(Cl)cc2)[C@H]2C(=O)N(c3ccccc3)C(=O)[C@H]2C1,0,-5,1,0,-6,4
CCOC1=C2[C@@H](CN(S(=O)(=O)c3ccccc3C)[C@H]2c2ccc(Cl)cc2)[C@H]2C(=O)NC(=O)[C@H]2C1,43*,-14,2,2,-6,8
Cn1ncc([N+](=O)[O-])c1C(=O)N/N=C/c1ccc(F)cc1,7,31*,1,1,-8,3
CNCCNC[C@H](Cc1cccc2ccccc12)NCCc1ccccc1,5,-2,1,2,12,-1
CCN1CCN(c2c(/C=C3\SC(=S)N(Cc4ccco4)C3=O)c(C)c(C#N)c(=O)n2C)CC1,7,-32,57*,21,15,-20
CN(C)c1ccc(/C=C/C(=O)c2ccc(O)cc2)cc1,24,-12,229*,51*,50*,-40
COc1cccc(CNC(=O)c2cccc(NC(=O)C3=C(C)OCCS3)c2)c1,-17,-2,2,10,8,-14
CC(C)(C)n1nnnc1C(c1cccc(C#N)c1)N1CCN2CCCC2C1 (configuration not stated),-3,-1,-6,0,-3,2
Cc1cc2cc(CNC(=O)c3ccc(S(=O)(=O)N4CCCC4)cc3)ccc2n1C,35*,-15,-1,3,8,-7
COc1ccc(CN2CCC(Cc3ccccc3)CC2)cc1OC,0,-7,-6,1,4,0
CCOC(=O)c1c(C)[nH]c(C(=O)CN2C(=O)NC(C)(c3ccc(C)cc3)C2=O)c1C (configuration not stated),-3,9,27*,21,5,2
NC(=O)C(c1ccccc1)C1CCCCC1 (configuration not stated),-1,3,0,2,-3,0
CC(C)Cc1ccc(-c2cc(=O)[nH][nH]2)cc1,5,-10,-2,20,28*,-13
CCCC(=O)Nc1sc(C(=O)Nc2cccc(N)c2)c(C)c1C(=O)OC,-3,-1,1,3,5,-6
O=C1CCCCC1C(O)(C(=O)c1ccccc1)c1ccccc1 (configuration not stated),6,-1,-2,-3,11,-2
Cc1cc(Cl)cc(Cl)c1OCCN1CCCC1,-15,-1,-16,2,-19,24*
CCOC(=O)Cc1csc(N/N=C\c2cccc(Br)c2)n1,-14,8,-4,1,0,-5
CN(C)CCC[C@@]1(c2ccc(F)cc2)OCc2cc(C#N)ccc21,30*,-17,-1,4,-11,-6
O=C(NC(Cc1ccccc1)C(=O)O)/C(=C\c1ccc(Br)cc1)NC(=O)c1ccc(Br)o1 (configuration not stated),15,-4,2,0,-8,6
COc1ccc(CNC(=O)C2CCN(S(=O)(=O)c3ccc4c(c3)C(C)(C)C(=O)N4C)CC2)cc1,101*,-21,0,-3,0,-5
CSc1ncc(CN2CCN(C3CCCC3)C(CCO)C2)cn1 (configuration not stated),42*,-41,-10,0,3,1
CCCc1nc2ccc(C)cn2c1Cc1ccc(C)cc1,-2,-4,-5,0,-5,-2
Cc1ccc(-c2nc(C=Nc3ccccc3)c(O)o2)cc1,-5,1,-7,2,-14,-2
Cc1nc(=S)c2c([nH]1)-c1ccccc1CC21CCCCC1,8,-3,0,0,6,5
SMILES,CHRM4 antagonist,CHRM4 PAM,CHRM5 agonist,CHRM4 agonist,M5 antag,M5 PAM
Cc1cc(NC(=O)COc2ccc(F)c(Cl)c2)no1,-9,19*,-2,2,0,-2
CCCCCN1C(=O)Cn2c(nc3ccccc3c2=O)C1C (configuration not stated),-13,10,4,2,-19,18*
O=C(O)c1ccc(N/N=C/c2cccc(C(F)(F)F)c2)cc1,6,-4,-2,0,29*,-5
CCS(=O)(=O)c1ncc(Cl)c(C(=O)Nc2ccc(S(=O)(=O)N(C)c3ccccc3)cc2)n1,59*,-14,-8,14,18,-11
CCOc1ccc(N(CC(=O)NCCc2ccccc2)C(=O)c2csnn2)cc1,-29,16*,-2,2,4,-5
COCCNS(=O)(=O)c1ccc(-c2ccc(Cl)cc2)cc1,1,-6,4,1,-7,21*
CC1(C(=O)NS(=O)(=O)c2ccccc2C(F)(F)F)CCN1C(=O)c1cccc(F)c1 (configuration not stated),-12,5,0,1,-5,6
Cc1c([C@@H]2C[C@H]3CN(Cc4cccc(Cl)c4)C(=O)[C@]34CCCN24)cnn1C,-1,-6,-1,3,3,-4
CC1C(=O)N(Cc2cn(Cc3ccco3)nn2)CCS(=O)(=O)N1Cc1ccc(-c2ccccc2Cl)cc1 (configuration not stated),-10,-2,1,1,1,0
CN1CCC=C(C(=O)N2c3ccccc3Sc3ccc(Cl)cc32)C1,86*,-59,-22,2,99*,-32
CN(Cc1cccs1)C(=O)CNC(=O)c1ccco1,3,-1,1,0,0,-3
CC1=C/C(=N\OS(=O)(=O)c2ccccc2)C(C(C)C)=CC1=O,18,-9,27*,1,79*,-9
COc1cccc(N2CCN(CC(=O)Nc3ccccc3C(=O)NCCc3ccccc3)CC2)c1,18,-4,-4,18,28*,-22
COC(=O)C1=C(C)NC2=C(C(=O)CC(C)(C)C2)C1c1ccccn1 (configuration not stated),-9,13,-1,1,1,4
Cc1ccccc1-n1c(SCC(=O)N2CCCC2)nnc1-c1ccccn1,-4,6,2,1,-21,19*
COc1ccc(CNC[C@@H](CCCCN(C)Cc2ccc(OC)cc2)N2C[C@H](c3ccccc3)N(CCc3ccc(Cl)c(Cl)c3)C(=O)C2=O)cc1,21,3,-3,60*,14,-3
CC(=O)N1CCN(C(=O)CCc2nc3ccccc3c(=O)[nH]2)CC1,-8,11,-4,0,-18,6
CCOC(=O)C(=CN=C(N)Nc1nc2ccccc2o1)C(=O)OCC,-2,20*,-2,0,-6,-4
O=C(COc1ccc(S(=O)(=O)N2CCCC2)cc1)NCc1ccccn1,1,3,-3,1,2,4
